Broadly, the IC50 is the concentration that inhibits the measured activity by half. The term CC50 denotes the concentration at which the toxic effect on the cells reaches its halfway point. A high value points to lower toxicity to the cells. Usually EC50 stands for the concentration at which the effect is half-maximal.

Series [1] relates to Liver microsomes. As to the kind of experiment: Antioxidant activity in Wistar rat liver microsomes assessed as inhibition of lipid peroxidation after 1 hr by thiobarbiturate color reaction. The class given is functional, Microsome. A digest of the protocol: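 Wistar rat liver microsomes in 50 mM Tris-HCl, 100 mM KCl, 0.1 mM EDTA, pH 7.4 (0.625 mg protein/mL). Compound (0–100 μM in DMSO, as added) incubated with tert-butylhydroperoxide (10 mM stock) at 37 °C for 1 h. TBA/TCA added, heated 90 °C 15 min, centrifuged, read at 535 nm. IC50 is 50% inhibition of colour; triplicates in three experiments.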
(In general: Microsomes from liver hold many membrane-bound enzymes, among them those of drug oxidation.)

For series [2], the system named is Radical scavenging activity. The series is described as follows: Antioxidant activity assessed as DPPH radical scavenging activity for 10 mins. The class given is functional. A digest of the protocol: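 Test compound in DMSO/MeOH 1:9 (0–20.0 mM, solution added) mixed 1:1 by volume with 0.1 mM DPPH in the same solvent; absorbance change followed at 540 nm over 10 min. IC50 is the concentration giving 50% absorbance reduction; three measurements in three independent experiments, mean with standard deviation.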

Series [3] is described as follows: Cytotoxicity against MDCK cells after 2 hrs by MTT assay. The class given is cell-based, Canis lupus familiaris. The conditions noted are these: dog. A digest of the protocol: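 MDCK cells seeded at 1.5×10^4 per well in DMEM/10% FCS for 4–5 h, washed, exposed to compound in Opti-MEM I with 0.2% DMSO for 2 h. Then washed and kept in DMEM with 0.2% BSA for 24 h at 37 °C, 5% CO2. Viability by MTT reduction; CC50 relative to untreated wells.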

Series [4] has as its system Influenza A virus. As to the kind of experiment: Antiviral activity against Influenza A virus (A/PR8/34(H1N1)) infected in MDCK cells assessed as inhibition of plaque formation. The class given is functional, organism-based. The conditions noted are these: A/Puerto Rico/8/1934(H1N1). A digest of the protocol:
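Compound premixed with virus in Opti-MEM I with 0.2% DMSO for 30 min at room temperature. The mixture was applied to confluent MDCK monolayers (MOI 2.5×10^-4) for 1 h at room temperature, then washed. Cells were overlaid with agar medium containing trypsin and 0.2% BSA for about 2 days at 37 °C, then fixed with glutaraldehyde and stained with methylene blue. EC50 is the concentration cutting plaque number 50% versus untreated.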

The nature of series [5]: Selectivity index, ratio of CC50 for MDCK cells to EC50 for Influenza A virus (A/PR8/34(H1N1)). The class given is toxicity, cell-based. The conditions noted are these: dog, read-out: Ratio CC50/EC50.

As to `CCCCCCCCCCCCCCCC(=O)OCC1Oc2ccc([C@H]3Oc4cc(O)cc(O)c4C(=O)[C@@H]3O)cc2OC1c1ccc(O)c(OC)c1` (stereo partly drawn), the IC50 in series [1] is 51.9 µM; in series [2], 3200 µM. This compound also returned a CC50 at 2 h in series [3] greater than 480 µM. Also, in series [4], the EC50 was determined as 3 µM. Besides, in series [5], the selectivity ratio was greater than 160.
In the same order, the values of `CCCC(=O)Oc1cc(O)c2c(c1)O[C@H](c1ccc3c(c1)OC(c1ccc(O)c(OC)c1)C(CO)O3)[C@@H](O)C2=O` (stereo partly drawn) are 101 µM, 2300 µM, 300 µM, 14 µM and 21.4.
As for `CCCCCCCCCCCC(=O)OCC1Oc2ccc([C@H]3Oc4cc(O)cc(O)c4C(=O)[C@@H]3O)cc2OC1c1ccc(O)c(OC)c1` (stereo partly drawn), the half-inhibitory concentration (IC50) in series [1] stood at 50.5 µM; in series [2], 2800 µM. Also, half-maximal cytotoxicity in series [3] (CC50 at 2 h) was put at 120 µM. Further, the EC50 in series [4] was 3 µM. The selectivity ratio in series [5] came to 40.
The corresponding values for `CCCC(=O)OCC1Oc2ccc([C@H]3Oc4cc(O)cc(O)c4C(=O)[C@@H]3O)cc2OC1c1ccc(O)c(OC)c1` (stereo partly drawn) are 91.7 µM, 3400 µM, 300 µM, 24 µM and 12.5.
For `COc1cc(C2Oc3cc([C@H]4Oc5cc(O)cc(O)c5C(=O)[C@@H]4O)ccc3OC2CO)ccc1O` (stereo partly drawn) [SILIBININ], the IC50 was 58.1 µM in series [1] and 2100 µM in series [2]. Moreover, the 50% cytotoxic concentration (CC50) at 2 h in series [3] was greater than 800 µM.
Take `CCCCCCCCCCCCCCCC(=O)Oc1cc(O)c2c(c1)O[C@H](c1ccc3c(c1)OC(c1ccc(O)c(OC)c1)C(CO)O3)[C@@H](O)C2=O` (stereo partly drawn): the IC50 stood at 28.9 µM in series [1] and 3600 µM in series [2].
For `CCCCCCCCCCCC(=O)Oc1cc(O)c2c(c1)O[C@H](c1ccc3c(c1)OC(c1ccc(O)c(OC)c1)C(CO)O3)[C@@H](O)C2=O` (stereo partly drawn), the IC50 in series [1] was determined as 44.7 µM; in series [2], 3000 µM. The CC50 at 2 h in series [3] was greater than 560 µM. Further, the EC50 in series [4] stood at 6 µM. Moreover, the selectivity ratio in series [5] is greater than 93.3.
Consider `CCCCCCCC(=O)OCC1Oc2ccc([C@H]3Oc4cc(O)cc(O)c4C(=O)[C@@H]3O)cc2OC1c1ccc(O)c(OC)c1` (stereo partly drawn), for which the values for the IC50 in series [1] and in series [2] were 61.1 µM and 3200 µM, respectively. The compound also yielded a CC50 at 2 h in series [3] of 30 µM.
In the case of `CCCCCCCC(=O)Oc1cc(O)c2c(c1)O[C@H](c1ccc3c(c1)OC(c1ccc(O)c(OC)c1)C(CO)O3)[C@@H](O)C2=O` (stereo partly drawn), the IC50 amounted to 117 µM in series [1] and 4000 µM in series [2]. In series [3], this compound showed a CC50 at 2 h of 240 µM. In series [4], the EC50 was found to be 6 µM. The selectivity ratio in series [5] stood at 40.

The record behind these values is ChEMBL document CHEMBL1154861, “Antioxidant and antiviral activities of silybin fatty acid conjugates” (Eur J Med Chem, 2010).
